From ChEMBL document CHEMBL1148782, “Inhibitors of tumor progression loci-2 (Tpl2) kinase and tumor necrosis factor alpha (TNF-alpha) production: selectivity and in vivo antiinflammatory activity of novel 8-substituted-4-anilino-6-aminoquinoline-3-carbonitriles” (J Med Chem, 2007)
≈ marks a conversion by molar mass, not a printed value. Values belong to the compound of their own block, whether it stands above or below them.

What was measured:
Rattus norvegicus [1] = assay: Inhibition of TNFalpha production in Sprague-Dawley rat at 10 mg/kg, po administered 1 hr prior to LPS challenge after 1.5 hrs; format: functional
Monocyte = assay: Inhibition of LPS-stimulated TNFalpha production in monocytes; format: functional, Homo sapiens
Blood = assay: Inhibition of LPS-stimulated TNFalpha production in human blood; format: functional
[2] = molecular target: Mitogen-activated protein kinase kinase kinase 8 (Homo sapiens, UniProt P41279); assay: Inhibition of Tpl2 by ELISA
[3] = Half life in Sprague-Dawley rat at 5 mg/kg, iv; format: ADME, organism-based; set-up: dose 5 mg/kg, route intravenous; conditions: in vivo
Summary of the method: (§1)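 Female Sprague-Dawley rats were dosed by the iv or oral route. Parameters are reported as means of individual-animal pharmacokinetic values.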

[4] = Plasma clearance in Sprague-Dawley rat at 5 mg/kg, iv; format: ADME, organism-based; set-up: dose 5 mg/kg, route intravenous; summary of the method: as §1
[5] = molecular target: Ribosomal protein S6 kinase beta-1 (Homo sapiens, UniProt P23443); assay: Inhibition of S6K
physchem = conditions: buffer, pH 7.4
[6] = Bioavailability in Sprague-Dawley rat at 25 mg/kg, po; format: ADME, organism-based; conditions: in vivo; summary of the method: as §1
[7] = molecular target: Protein kinase C alpha type (Homo sapiens, UniProt P17252); assay: Inhibition of PKCalpha
[8] = molecular target: cAMP-dependent protein kinase (PKA) (Homo sapiens, UniProt P22694+P17612+P22612); assay: Inhibition of PKA; format: protein assay
[9] = Half life in Sprague-Dawley rat at 25 mg/kg, po; format: ADME, organism-based; set-up: dose 25 mg/kg, route oral; conditions: in vivo; summary of the method: as §1
[10] = Permeability at pH 7.4 by PAMPA method; format: ADME; conditions: read-out: permeability
Summary of the method: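 Passive permeability was measured by high-resolution PAMPA at pH 7.4.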

Rattus norvegicus [11] = assay: AUC (0 to infinity) in Sprague-Dawley rat at 25 mg/kg, po; format: ADME, organism-based, Plasma; set-up: dose 25 mg/kg, route oral; conditions: in vivo; summary of the method: as §1
[12] = Volume of distribution at steady state in Sprague-Dawley rat at 5 mg/kg, iv; format: ADME, organism-based; set-up: dose 5 mg/kg, route intravenous; conditions: in vivo, read-out: Vss; summary of the method: as §1
[13] = molecular target: MAP kinase-activated protein kinase 2 (Homo sapiens, UniProt P49137); assay: Inhibition of MK2
CaM kinase II = CaM kinase II (Homo sapiens, UniProt Q13557+Q13555+Q13554+Q9UQM7)
Cytochrome P450 3A4 = Cytochrome P450 3A4 (Homo sapiens, UniProt P08684)
[14] = molecular target: Proto-oncogene tyrosine-protein kinase Src (Homo sapiens, UniProt P12931); assay: Inhibition of Src
[15] = molecular target: Mitogen-activated protein kinase 14 (Homo sapiens, UniProt Q16539); assay: Inhibition of p38alpha
[16] = molecular target: Glycogen synthase kinase-3 beta (Homo sapiens, UniProt P49841); assay: Inhibition of GSKbeta
[17] = molecular target: Tyrosine-protein kinase Lyn (Homo sapiens, UniProt P07948); assay: Inhibition of LYN
Rattus norvegicus [18] = assay: Inhibition of TNFalpha production in Sprague-Dawley rat at 50 mg/kg, po administered 1 hr prior to LPS challenge after 1.5 hrs; format: functional
[19] = molecular target: Protein kinase C theta type (Homo sapiens, UniProt Q04759); assay: Inhibition of PKCtheta
[20] = molecular target: Tyrosine-protein kinase BTK (Homo sapiens, UniProt Q06187); assay: Inhibition of BTK
[21] = molecular target: Mitogen-activated protein kinase 8 (Homo sapiens, UniProt P45983); assay: Inhibition of Jnk1
[22] = molecular target: Tyrosine-protein kinase Lck (Homo sapiens, UniProt P06239); assay: Inhibition of LCK
[23] = Plasma concentration in LPS challenged Sprague-Dawley rat at 50 mg/kg, po after 150 mins; format: ADME, organism-based; set-up: dose 50 mg/kg, route oral
[24] = Plasma concentration in LPS challenged Sprague-Dawley rat at 50 mg/kg, po after 1 hr; format: ADME, organism-based; set-up: dose 50 mg/kg, route oral
[25] = molecular target: Epidermal growth factor receptor (Homo sapiens, UniProt P00533)
Epidermal growth factor receptor, sequence (P00533 whole entry): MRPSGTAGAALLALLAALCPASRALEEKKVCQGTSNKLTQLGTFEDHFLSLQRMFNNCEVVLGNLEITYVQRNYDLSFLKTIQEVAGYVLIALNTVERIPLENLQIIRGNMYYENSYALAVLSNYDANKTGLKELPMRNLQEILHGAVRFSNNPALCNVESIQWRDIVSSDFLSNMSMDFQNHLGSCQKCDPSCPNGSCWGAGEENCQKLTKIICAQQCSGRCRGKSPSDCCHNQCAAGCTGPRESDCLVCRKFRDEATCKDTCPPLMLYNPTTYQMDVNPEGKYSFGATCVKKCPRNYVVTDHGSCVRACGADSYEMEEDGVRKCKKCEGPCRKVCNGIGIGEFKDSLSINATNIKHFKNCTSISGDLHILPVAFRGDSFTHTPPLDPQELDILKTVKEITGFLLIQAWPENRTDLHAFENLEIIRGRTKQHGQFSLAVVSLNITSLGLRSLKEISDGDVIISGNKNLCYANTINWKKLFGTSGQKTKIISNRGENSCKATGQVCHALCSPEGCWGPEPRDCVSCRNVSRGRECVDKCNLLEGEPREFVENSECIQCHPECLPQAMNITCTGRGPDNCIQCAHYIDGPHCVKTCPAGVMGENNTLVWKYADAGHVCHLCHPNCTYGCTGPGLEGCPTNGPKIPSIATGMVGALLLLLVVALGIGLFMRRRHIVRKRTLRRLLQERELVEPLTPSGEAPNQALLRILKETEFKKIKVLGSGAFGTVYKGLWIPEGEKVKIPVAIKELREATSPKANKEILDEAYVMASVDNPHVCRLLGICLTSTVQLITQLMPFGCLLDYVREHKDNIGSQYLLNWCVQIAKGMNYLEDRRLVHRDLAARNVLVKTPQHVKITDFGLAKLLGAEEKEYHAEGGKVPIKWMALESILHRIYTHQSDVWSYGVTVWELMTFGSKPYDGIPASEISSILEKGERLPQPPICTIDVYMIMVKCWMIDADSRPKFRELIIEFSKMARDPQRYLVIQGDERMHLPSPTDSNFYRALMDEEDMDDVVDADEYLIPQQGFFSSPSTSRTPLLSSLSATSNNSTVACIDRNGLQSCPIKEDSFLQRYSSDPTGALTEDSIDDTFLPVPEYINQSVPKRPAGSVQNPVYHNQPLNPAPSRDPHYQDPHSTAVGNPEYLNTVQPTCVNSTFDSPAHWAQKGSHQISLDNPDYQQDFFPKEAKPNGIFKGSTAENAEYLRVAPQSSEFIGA

Mitogen-activated protein kinase kinase kinase 8, sequence (P41279 whole entry): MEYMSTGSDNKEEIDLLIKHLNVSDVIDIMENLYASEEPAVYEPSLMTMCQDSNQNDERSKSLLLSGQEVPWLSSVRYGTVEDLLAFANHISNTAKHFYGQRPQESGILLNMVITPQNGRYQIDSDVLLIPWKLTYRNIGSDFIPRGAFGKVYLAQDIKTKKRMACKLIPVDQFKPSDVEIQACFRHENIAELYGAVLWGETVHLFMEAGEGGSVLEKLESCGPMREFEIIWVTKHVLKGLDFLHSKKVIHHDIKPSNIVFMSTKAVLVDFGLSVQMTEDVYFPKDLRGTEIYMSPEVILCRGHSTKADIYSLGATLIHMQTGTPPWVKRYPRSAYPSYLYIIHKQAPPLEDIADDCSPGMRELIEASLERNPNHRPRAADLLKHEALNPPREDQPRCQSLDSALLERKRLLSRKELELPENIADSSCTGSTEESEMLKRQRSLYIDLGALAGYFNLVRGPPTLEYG
Ribosomal protein S6 kinase beta-1, sequence (P23443 whole entry): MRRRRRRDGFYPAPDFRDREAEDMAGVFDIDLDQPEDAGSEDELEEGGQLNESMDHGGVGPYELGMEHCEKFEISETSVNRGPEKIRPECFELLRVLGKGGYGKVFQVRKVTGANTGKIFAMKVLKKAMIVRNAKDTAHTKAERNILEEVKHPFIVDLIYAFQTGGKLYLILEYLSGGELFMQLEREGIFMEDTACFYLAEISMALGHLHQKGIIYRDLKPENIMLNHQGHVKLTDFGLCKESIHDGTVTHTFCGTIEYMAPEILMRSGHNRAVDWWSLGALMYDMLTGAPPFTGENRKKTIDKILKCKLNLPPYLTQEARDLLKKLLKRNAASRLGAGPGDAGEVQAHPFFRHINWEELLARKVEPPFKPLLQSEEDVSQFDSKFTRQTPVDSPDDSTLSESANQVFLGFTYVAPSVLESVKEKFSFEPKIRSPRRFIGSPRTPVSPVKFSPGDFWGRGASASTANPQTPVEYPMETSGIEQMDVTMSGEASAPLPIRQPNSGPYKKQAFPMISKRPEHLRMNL
Mitogen-activated protein kinase 14, sequence (Q16539 whole entry): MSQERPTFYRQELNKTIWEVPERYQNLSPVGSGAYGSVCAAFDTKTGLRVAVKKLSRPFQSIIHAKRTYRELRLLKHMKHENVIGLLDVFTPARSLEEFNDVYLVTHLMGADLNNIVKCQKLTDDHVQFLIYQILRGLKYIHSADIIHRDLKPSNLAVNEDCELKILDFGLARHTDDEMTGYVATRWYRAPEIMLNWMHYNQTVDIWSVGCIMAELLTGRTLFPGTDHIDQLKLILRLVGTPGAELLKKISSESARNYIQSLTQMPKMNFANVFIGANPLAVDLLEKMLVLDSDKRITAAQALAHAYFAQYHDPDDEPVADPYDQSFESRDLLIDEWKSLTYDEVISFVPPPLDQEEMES
MAP kinase-activated protein kinase 2, sequence (P49137 whole entry): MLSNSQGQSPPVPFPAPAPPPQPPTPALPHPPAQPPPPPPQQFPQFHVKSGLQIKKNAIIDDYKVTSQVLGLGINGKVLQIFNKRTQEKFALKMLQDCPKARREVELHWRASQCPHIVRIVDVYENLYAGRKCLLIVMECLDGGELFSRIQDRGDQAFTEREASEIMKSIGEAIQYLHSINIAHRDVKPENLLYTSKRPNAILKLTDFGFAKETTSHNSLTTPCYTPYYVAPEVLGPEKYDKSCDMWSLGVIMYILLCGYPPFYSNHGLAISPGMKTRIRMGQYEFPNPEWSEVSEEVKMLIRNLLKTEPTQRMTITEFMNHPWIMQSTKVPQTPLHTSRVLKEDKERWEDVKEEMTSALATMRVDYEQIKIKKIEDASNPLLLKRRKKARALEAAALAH
Proto-oncogene tyrosine-protein kinase Src, sequence (P12931 2-536 limits assumed): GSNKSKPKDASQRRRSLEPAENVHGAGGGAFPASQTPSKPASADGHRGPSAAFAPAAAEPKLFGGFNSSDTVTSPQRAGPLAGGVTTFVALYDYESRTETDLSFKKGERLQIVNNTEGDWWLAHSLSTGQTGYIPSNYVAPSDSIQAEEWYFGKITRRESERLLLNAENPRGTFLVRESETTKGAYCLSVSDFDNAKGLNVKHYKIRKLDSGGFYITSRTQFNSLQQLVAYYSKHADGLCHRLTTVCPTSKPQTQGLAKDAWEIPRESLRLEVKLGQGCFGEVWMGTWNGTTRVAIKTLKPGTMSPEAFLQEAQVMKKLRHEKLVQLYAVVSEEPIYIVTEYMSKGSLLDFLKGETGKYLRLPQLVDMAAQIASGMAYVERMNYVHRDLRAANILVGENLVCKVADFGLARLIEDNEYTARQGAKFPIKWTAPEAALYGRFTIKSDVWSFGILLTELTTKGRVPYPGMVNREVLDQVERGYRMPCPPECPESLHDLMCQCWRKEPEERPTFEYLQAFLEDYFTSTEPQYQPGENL
Cytochrome P450 3A4, sequence (P08684 whole entry): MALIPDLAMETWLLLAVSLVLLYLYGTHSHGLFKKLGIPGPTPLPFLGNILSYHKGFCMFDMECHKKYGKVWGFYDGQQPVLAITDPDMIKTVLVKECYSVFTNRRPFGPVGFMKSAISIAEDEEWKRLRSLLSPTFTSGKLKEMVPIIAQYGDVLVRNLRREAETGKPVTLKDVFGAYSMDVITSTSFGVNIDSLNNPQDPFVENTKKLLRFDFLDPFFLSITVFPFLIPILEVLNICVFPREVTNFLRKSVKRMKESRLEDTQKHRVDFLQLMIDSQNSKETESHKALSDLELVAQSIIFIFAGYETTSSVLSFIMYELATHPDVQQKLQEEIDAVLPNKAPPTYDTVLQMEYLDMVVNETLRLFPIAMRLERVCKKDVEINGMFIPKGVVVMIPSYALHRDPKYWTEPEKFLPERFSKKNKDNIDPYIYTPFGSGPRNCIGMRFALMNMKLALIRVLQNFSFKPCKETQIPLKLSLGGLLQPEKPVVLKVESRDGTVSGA

Compound: CC#CCOc1ccc(S(=O)(=O)N2CCSC(C)(C)[C@@H]2C(=O)NO)cc1
- inhibition in vivo at 10 mg/kg (Rattus norvegicus [1]): 85%

Compound: N#Cc1cnc2ccc(NCc3c[nH]cn3)cc2c1Nc1ccc(F)c(Cl)c1
- Inhibitory concentration (Monocyte): 600 nM
- Activity (Blood): 3.3 µM

- IC50 [2]: 0.002 µM
Compound: N#Cc1cnc2c(Cl)cc(NCc3nn[nH]n3)cc2c1Nc1ccc(F)c(Cl)c1
- Inhibitory concentration (Monocyte): >5000 nM
- Activity (Blood): >20 µM

- half-life [3]: 3.2 h
- clearance [4]: 1.74 L/h/kg
- IC50 [5]: > 100 µM
- solubility (physchem): < 0.01 mg/mL
- bioavailability [6]: 2%
- IC50 [7]: > 100 µM
- IC50 [8]: > 100 µM
- half-life [9]: 3.9 h
- Papp [10]: < 50 nm/s
- AUC/dose (Rattus norvegicus [11]): < 10 ng·kg·h/mg/mL
- Vd [12]: 2.7 L/kg
Compound: N#Cc1cnc2c(Br)cc(NCc3cn[nH]n3)cc2c1Nc1ccc(F)c(Cl)c1
- Inhibitory concentration (Monocyte): 74 nM
- Activity (Blood): 3.5 µM

Compound: CC(C)c1[nH]cnc1CNc1cc(Br)c2ncc(C#N)c(Nc3ccc(F)c(Cl)c3)c2c1
- Inhibitory concentration (Monocyte): 2200 nM
- Activity (Blood): >20 µM

Compound: CC(C)c1[nH]cnc1CNc1cc(Cl)c2ncc(C#N)c(Nc3ccc(F)c(Cl)c3)c2c1
- Activity (Blood): 5.8 µM

- half-life [3]: 1.2 h
- clearance [4]: > 6 L/h/kg
- IC50 [13]: 62.7 µM
- IC50 [5]: 18.8 µM
- solubility (physchem): < 0.01 mg/mL
- IC50 (CaM kinase II): > 40 µM
- IC50 (Cytochrome P450 3A4): 16 µM
- IC50 [7]: > 40 µM
- IC50 [8]: 76.1 µM
- IC50 [14]: > 40 µM
- Papp [10]: < 50 nm/s
- IC50 [15]: > 40 µM
- Vd [12]: 12.2 L/kg
Compound: CCCc1[nH]cnc1CNc1cc(Cl)c2ncc(C#N)c(Nc3ccc(F)c(Cl)c3)c2c1
- Inhibitory concentration (Monocyte): 220 nM
- Activity (Blood): 5.6 µM

Compound: COC(=O)c1[nH]cnc1CNc1cc(Br)c2ncc(C#N)c(Nc3ccc(F)c(Cl)c3)c2c1
- Inhibitory concentration (Monocyte): 2000 nM
- Activity (Blood): >20 µM

Compound: CN(C)CCCc1[nH]cnc1CNc1cc(Cl)c2ncc(C#N)c(Nc3ccc(F)c(Cl)c3)c2c1
- Activity (Blood): 15.2 µM

- IC50 [2]: 0.35 µM
Compound: N#Cc1cnc2c(Cl)cc(NCc3cccc(N4CCOCC4)n3)cc2c1Nc1ccc(F)c(Cl)c1

- half-life [3]: 5 h
- IC50 [16]: > 10 µM
- IC50 [17]: > 30 µM
- clearance [4]: 3 L/h/kg
- IC50 [19]: > 50 µM
- IC50 [20]: > 10 µM
- IC50 [13]: 87.1 µM
- IC50 [5]: 83.1 µM
- solubility (physchem): < 0.01 mg/mL
- bioavailability [6]: 42%
- IC50 [21]: 31 µM
- IC50 (Cytochrome P450 3A4): 15 µM
- IC50 [7]: > 40 µM
- IC50 [8]: > 100 µM
- half-life [9]: 4 h
- IC50 [22]: 4.5 µM
- concentration at 2.5 h [23]: 0.55 µM
- IC50 [14]: > 40 µM
- Papp [10]: < 50 nm/s
- IC50 [15]: > 40 µM
- concentration at 1 h [24]: 1.1 µM
- AUC/dose (Rattus norvegicus [11]): 142 ng·kg·h/mg/mL
- Vd [12]: 14.1 L/kg
Compound: Cn1cnc(CNc2cc(Br)c3ncc(C#N)c(Nc4ccc(F)c(Cl)c4)c3c2)c1
- inhibition in vivo at 50 mg/kg (Rattus norvegicus [18]): 50%
- Inhibitory concentration (Monocyte): 670 nM
- Activity (Blood): 6.3 µM

- solubility (physchem): 0.069 mg/mL (≈ 118 µM)
Compound: N#Cc1cnc2c(Br)cc(NCc3cn(CCN4CCOCC4)cn3)cc2c1Nc1ccc(F)c(Cl)c1
- Inhibitory concentration (Monocyte): 430 nM
- Activity (Blood): 8.95 µM

Compound: CS(=O)(=O)CCn1cnc(CNc2cc(Br)c3ncc(C#N)c(Nc4ccc(F)c(Cl)c4)c3c2)c1
- Inhibitory concentration (Monocyte): 1000 nM
- Activity (Blood): >20 µM

- IC50 [2]: 0.01 µM
- solubility (physchem): 0.002 mg/mL (≈ 4.24 µM)
- IC50 [25]: 3.3 µM
Compound: N#Cc1cnc2c(Br)cc(NCc3c[nH]cn3)cc2c1Nc1ccc(F)c(Cl)c1
- Inhibitory concentration (Monocyte): 370 nM
- Activity (Blood): >10 µM

- IC50 [2]: 0.16 µM
- IC50 [25]: > 20 µM
Compound: N#Cc1cnc2c(C(F)(F)F)cc(NCc3c[nH]cn3)cc2c1Nc1ccc(F)c(Cl)c1
- Inhibitory concentration (Monocyte): 600 nM
- Activity (Blood): >10 µM
